Results taken from ChEMBL document CHEMBL1773020, “Discovery of fused bicyclic agonists of the orphan G-protein coupled receptor GPR119 with in vivo activity in rodent models of glucose control” (Bioorg Med Chem Lett, 2011).

What was measured:
[1] = target: T1, Glucose-dependent insulinotropic receptor (Homo sapiens) (UniProt Q8TDV5); test: Agonist activity at human GPR119 by melanophore assay relative to AR231453; type: functional
T1 sequence (whole entry): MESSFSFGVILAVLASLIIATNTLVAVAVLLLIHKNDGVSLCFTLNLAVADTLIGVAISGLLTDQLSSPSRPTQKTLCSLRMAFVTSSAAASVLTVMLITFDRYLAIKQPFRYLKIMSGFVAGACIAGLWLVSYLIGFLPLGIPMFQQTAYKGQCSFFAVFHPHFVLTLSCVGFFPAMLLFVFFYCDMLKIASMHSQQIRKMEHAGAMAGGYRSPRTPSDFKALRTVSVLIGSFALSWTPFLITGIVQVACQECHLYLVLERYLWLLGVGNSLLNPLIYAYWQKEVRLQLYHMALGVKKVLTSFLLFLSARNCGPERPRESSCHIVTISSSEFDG
Procedure, shortened: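 Melanophores transfected with human GPR119. Apparent Emax is the curve height normalized to the positive control AR231453, which is defined as a full agonist (100% efficacy).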

[2] = target: T2, Glucose-dependent insulinotropic receptor (Homo sapiens, UniProt Q8TDV5); test: Agonist activity at human GPR119 by melanophore assay; type: functional
T2 sequence (Q8TDV5 whole entry): T1 sequence (whole entry)
Procedure, shortened: (§1)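 Agonist EC50 measured in melanophores transfected with the human or rat GPR119 receptor sequence. Values are means of multiple determinations (n).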

[3] = target: T3, Glucose-dependent insulinotropic receptor (Rattus norvegicus, UniProt Q7TQN8); test: Agonist activity at rat GPR119 by melanophore assay; type: functional; procedure, shortened: as §1
T3 sequence (Q7TQN8 whole entry): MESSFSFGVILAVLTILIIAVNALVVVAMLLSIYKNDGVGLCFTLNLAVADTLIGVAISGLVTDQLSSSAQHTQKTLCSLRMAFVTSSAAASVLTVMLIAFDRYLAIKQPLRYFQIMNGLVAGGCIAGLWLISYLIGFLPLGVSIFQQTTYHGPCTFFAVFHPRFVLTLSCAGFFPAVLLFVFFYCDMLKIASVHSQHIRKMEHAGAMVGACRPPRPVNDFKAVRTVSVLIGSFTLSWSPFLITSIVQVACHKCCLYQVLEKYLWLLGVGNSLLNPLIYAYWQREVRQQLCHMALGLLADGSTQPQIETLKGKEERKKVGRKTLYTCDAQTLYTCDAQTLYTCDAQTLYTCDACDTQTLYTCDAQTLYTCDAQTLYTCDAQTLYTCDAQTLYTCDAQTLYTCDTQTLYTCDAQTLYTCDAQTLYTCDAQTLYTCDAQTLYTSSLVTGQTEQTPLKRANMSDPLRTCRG

[4] = target: T4, Glucose-dependent insulinotropic receptor (Rattus norvegicus) (UniProt Q7TQN8); test: Selectivity ratio of EC50 for rat GPR119 to EC50 for human GPR119
T4 sequence (whole entry): T3 sequence (Q7TQN8 whole entry)

| SMILES | Emax [1] [%] | EC50 [2] [nM] | EC50 [3] [nM] | Ratio EC50 [4] |
| --- | --- | --- | --- | --- |
| CC(C)(C)OC(=O)N1CCC(Nc2ncnc3c2cnn3-c2ccc(S(C)(=O)=O)cc2)CC1 | 101 | 250 | > 10000 | > 40 |
| Cc1nn(-c2ccc(S(C)(=O)=O)cc2)c2ncnc(OC3CCN(C(=O)OC(C)(C)C)CC3)c12 | 103 | 15 | 42 | 3 |
| CC(C)(C)COC(=O)N1CCC(Oc2ncnc3c2cnn3-c2ccc(S(C)(=O)=O)cc2)CC1 | 105 | 8.1 | 65 | 8 |
| CN(CC1CCN(C(=O)OC(C)(C)C)CC1)c1ncnc2c1cnn2-c1ccc(S(C)(=O)=O)cc1 | 89 | 11.6 | – | – |
| CC(C)(C)OC(=O)N1CCC(Oc2ncnc3c2ncn3-c2ccc(S(C)(=O)=O)cc2)CC1 | 95 | 33.4 | – | – |
| CC(C)c1noc(C2CCN(c3ncnc4c3cnn4-c3ccc(S(C)(=O)=O)cc3)CC2)n1 | – | 42 | – | – |
| Cc1nc(OC2CCN(C(=O)OC(C)(C)C)CC2)c2c(C)nn(-c3ccc(S(C)(=O)=O)cc3)c2n1 | 90 | 116 | – | – |
| CC(C)(C)OC(=O)N1CCC(CNc2ncnc3c2cnn3-c2ccc(S(C)(=O)=O)cc2)CC1 | 87 | 265 | – | – |
| CC(C)(C)OC(=O)N1CCC(S(=O)(=O)c2ncnc3c2cnn3-c2ccc(S(C)(=O)=O)cc2)CC1 | – | > 10000 | > 10000 | – |
| CS(=O)(=O)c1ccc(-n2ncc3c(OC4CCN(C(=O)OC5CCOC5)CC4)ncnc32)cc1 (stereo not drawn) | 71 | 435 | – | – |
| CN(C)CCOC(=O)N1CCC(Oc2ncnc3c2cnn3-c2ccc(S(C)(=O)=O)cc2)CC1 | – | > 10000 | – | – |
| CC(C)(C)OC(=O)N1CCC([S+]([O-])c2ncnc3c2cnn3-c2ccc(S(C)(=O)=O)cc2)CC1 (stereo not drawn) | – | 2400 | > 10000 | – |

These reach a lower EC50 [2]. Values come first.

| Emax [1] [%] | EC50 [2] [nM] | EC50 [3] [nM] | Ratio EC50 [4] | SMILES |
| --- | --- | --- | --- | --- |
| 79 | 7.5 | – | – | CCCCOC(=O)N1CCC(Oc2ncnc3c2cnn3-c2ccc(S(C)(=O)=O)cc2)CC1 |
| 96 | 1.1 | 9.8 | 8.9 | CC(C)(C)OC(=O)N1CCC(Oc2ncnc3c2cnn3-c2ccc(S(C)(=O)=O)cc2)CC1 |
| 83 | 3.5 | – | – | CC(C)OC(=O)N1CCC(Oc2ncnc3c2cnn3-c2ccc(S(C)(=O)=O)cc2)CC1 |
| 103 | 7.4 | 42 | 5.7 | CC(C)(C)OC(=O)N1CCC(Oc2ncnc3c2nnn3-c2ccc(S(C)(=O)=O)cc2)CC1 |
| 91 | 3.8 | 53 | 13.9 | CCOC(=O)N1CCC(Oc2ncnc3c2cnn3-c2ccc(S(C)(=O)=O)cc2)CC1 |
| 64 | 0.6 | – | – | CC(C)(C)OC(=O)N1CCC(Oc2ncnc3c2[nH]c(=O)n3-c2ccc(S(C)(=O)=O)cc2F)CC1 |
| 82 | 3.4 | 264 | 77.6 | CCN(CC1CCN(C(=O)OC(C)C)CC1)c1ncnc2c1cnn2-c1ccc(S(C)(=O)=O)cc1F |
| 91 | 7.3 | 120 | 16.4 | CC(C)(C)OC(=O)N1CCC(Cc2ncnc3c2cnn3-c2ccc(S(C)(=O)=O)cc2)CC1 |
| – | 5.1 | – | – | CC(C)c1noc(C2CCN(c3ncnc(Nc4ccc(S(C)(=O)=O)cc4)c3[N+](=O)[O-])CC2)n1 |
| 79 | 0.9 | 19.6 | 21.8 | CC(C)(C)OC(=O)N1CCC(Oc2ncnc3c2cnn3-c2ccc(S(C)(=O)=O)cc2F)CC1 |
| 67 | 6.3 | – | – | CCN(CC1CCN(C(=O)OC(C)(C)C)CC1)c1ncnc2c1cnn2-c1ccc(S(C)(=O)=O)cc1 |
| – | 0.65 | – | – | CC(C)c1noc(C2CCN(c3ncnc(Nc4ccc(S(C)(=O)=O)cc4F)c3[N+](=O)[O-])CC2)n1 |
| 99 | 4.2 | – | – | CC(C)COC(=O)N1CCC(Oc2ncnc3c2cnn3-c2ccc(S(C)(=O)=O)cc2)CC1 |
| 100 | 0.7 | 17 | 24.3 | CC(C)(C)OC(=O)N1CCC(Oc2ncnc3c(-c4ccc(S(C)(=O)=O)cc4)noc23)CC1 |
